# Tests used:
# [1] = tested on: human pluripotent cells (ESCs, iPSCs, ECCs); assay: ATP loss, summary over pluripotent cell lines; assay type: cell-based
# Outline: (§1)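 Cellular ATP was measured with a CellTiter-Glo luminescence viability assay after exposure to a concentration range of test compound. IC50 is the average of three independent assays. Mean IC50s across differentiated or human pluripotent lines, and their ratio, are derived from the per-line values.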
# H1 ESCs = assay: Immunoblotting of total cell extracts; assay type: cell-based, human
# Outline: (§2)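 Cells were cultured with 2.5 μM test compound for up to 96 h, and attached plus unattached cells were pooled. Whole-cell RIPA lysates were run on 4–12% Bis-Tris gels, transferred to nitrocellulose and blocked in 5% milk/TBS. Primary antibodies went on overnight at 4°C, followed by infrared secondary antibodies and imager quantitation. Each blot carried untreated U2OS as a shared standard, with Ponceau-S histones for normalization and lighter exposures for quantitation. Adriamycin for 24 h (NTERA-2 1 μM, H108 2 μM) served as a DNA-break control.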
# differentiated cells [2] = assay: ATP loss, summary over differentiated cell lines; assay type: cell-based; details: read-out: IC50 ATP loss, on average
# Outline: as §1
# WA09/H9 ESC = assay: Live cells / PCD by FACS of nonpermeabilized cells stained with annexin-V and PI; assay type: cell-based, human; details: read-out: IC50 Live Cells
# Outline: (§3)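 Cells were seeded so that vehicle wells stayed subconfluent, then treated with a range of test compound concentrations for 4 days. Without permeabilization, they were stained with annexin-V-FITC and propidium iodide and analysed by flow cytometry. Double-negative cells (Q3) were scored as live and Q1+Q2 as programmed death. Vehicle was set to 100% viable and 0% dead. Results are the mean of three independent assays with SEM; group averages and ratios are derived from the IC50s.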
# TERA-2 ECC [3] = assay: as above; assay type: cell-based, human; details: read-out: IC50 Live Cells, 4 days
# Outline: as §3
# [4] = tested on: NTERA-2 teratocarcinoma xenografts; assay: Teratocarcinoma xenograft, daily intraperitoneal injections; assay type: in vivo, mice
# Outline: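 Six-week-old female […] BALB/c nude mice were injected subcutaneously in the lower right flank with 200 μL of 50% Matrigel holding 2 million NTERA-2 or 5 million GCT27D.C1 cells (eight mice per model). Once tumors were palpable, mice received 40 mg/kg test compound i.p. daily (DMSO solution diluted in sunflower oil to 200 μL) or vehicle. Tumor volume was calculated as length × width² × 0.5 from calipers, TGI was calculated, and body weight was tracked. Tumors were harvested 15 days later.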
# [5] = tested on: H108 normal skin fibroblast; assay: Cells with <2N DNA by FACS of permeabilized cells stained with PI; assay type: cell-based, human; details: read-out: IC50 DNA (50% of cells with <2N DNA)
# Outline: (§4)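 Cells were exposed to a range of test compound concentrations alongside vehicle (DMSO) controls. They were then permeabilized, stained with propidium iodide, and DNA content was read by flow cytometry. IC50 is the concentration at which 50% of cells hold <2N DNA, from 3 independent repetitions with SEM. Line averages and differentiated/pluripotent ratios are derived from these IC50s. NTERA-2 was also run as a time course at 5 μM, normalized to vehicle at each time point.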
# [6] = tested on: HFF-1 normal skin fibroblast; assay: Cellular ATP level; assay type: cell-based, human; details: read-out: IC50 ATP
# Outline: as §1
# differentiated cells [7] = assay: DNA loss; assay type: cell-based; details: read-out: IC50 DNA loss, on average; average over differentiated cells
# Outline: as §4
# [8] = tested on: VeroE6 normal kidney epithelial; assay: Cellular ATP level; assay type: cell-based, monkey; details: read-out: IC50 ATP
# Outline: as §1
# [9] = tested on: H108 normal skin fibroblast; assay: Cellular ATP level; assay type: cell-based, human; details: read-out: IC50 ATP
# Outline: as §1
# [10] = Maximum solubility in DMSO; assay type: physicochemical
# [11] = tested on: VeroE6 normal kidney epithelial; assay: Live cells / PCD by FACS of nonpermeabilized cells stained with annexin-V and PI; assay type: cell-based, monkey; details: read-out: IC50 Live Cells (PCD)
# Outline: as §3
# [12] = tested on: H1-diff (spontaneously differentiated H1 ESCs); assay: as above; assay type: cell-based, human; details: read-out: IC50 Live Cells, 4 days
# Outline: as §3
# NTERA-2 ECC = assay: Cellular ATP level; assay type: cell-based, human; details: read-out: IC50 ATP
# Outline: as §1
# differentiated cells [13] = assay: PCD / live cell loss; assay type: cell-based; details: read-out: IC50 initiation of PCD, on average; average over differentiated cells
# Outline: as §3
# H108 fibroblasts = assay: Immunoblotting of total cell extracts; assay type: cell-based, human
# Outline: as §2
# GCT27D.C1 ECC = assay: Cells with <2N DNA by FACS of permeabilized cells stained with PI; assay type: cell-based, human
# Outline: as §4
# WA01/H1 ESC = assay: Live cells / PCD by FACS of nonpermeabilized cells stained with annexin-V and PI; assay type: cell-based, human; details: read-out: IC50 Live Cells
# Outline: as §3
# [14] = tested on: HBEC normal lung epithelial; assay: as above; assay type: cell-based, human; details: read-out: IC50 Live Cells
# Outline: as §3
# TERA-2 ECC [15] = assay: Cellular ATP level; assay type: cell-based, human; details: read-out: IC50 ATP
# Outline: as §1
# [16] = H1, 2.5 μM WX8, normalized to histones
# [17] = H108, 2.5 μM WX8, normalized to histones
# [18] = H108 fibroblasts, 2.5 μM WX8 or 2 μM Adriamycin 24 h
smiles,measurement,setting,value
C(=N\Nc1nc(Nc2ccccc2)nc(N2CCOCC2)n1)/c1c[nH]c2ccccc12 [WX8],"Difference in ATP loss, differentiated vs pluripotent cells",[1]; ratio of average IC50,13 fold
same,IC50,"[1]; read-out: IC50 ATP loss, on average, average over human pluripotent cells",1.2 µM
same,CASP3 cleavage,"H1 ESCs; H1, 2.5 μM WX8",< 2%
same,PARP cleavage,"H1 ESCs; H1, 2.5 μM WX8",20%
same,Accumulation of p62 protein,H1 ESCs; [16],< 2 fold
same,Accumulation of total LC3 protein,H1 ESCs; [16],2 fold
same,CASP12 cleavage,"H1 ESCs; H1, WX8",< 2%
same,Cleaved CASP7,"H1 ESCs; H1, WX8",not detected
same,IC50,differentiated cells [2],15.8 µM
same,IC50,WA09/H9 ESC,2.5 µM
same,IC50,TERA-2 ECC [3],5 µM
same,Tumor growth inhibition (TGI),"[4]; NTERA-2 tumors, 40 mg WX8/kg daily i.p.",71%
same,Mouse body weights,"[4]; NTERA-2 xenograft mice, 40 mg WX8/kg daily i.p.",maintained
same,Effect on teratocarcinoma xenografts,"[4]; NTERA-2 xenografts, intraperitoneal injections of WX8",Eliminated stem cells and inhibited tumor growth
same,IC50,[5],140 µM
same,IC50,[6],28 µM
same,IC50,differentiated cells [7],67.5 µM
same,IC50,[8],14 µM
same,IC50,[9],15 µM
same,Maximum solubility,[10],about 30 mg WX8/350μL DMSO
same,IC50,[11],60 µM
same,IC50,[12],> 10 µM
same,IC50,NTERA-2 ECC,0.48 µM
same,IC50,differentiated cells [13],81.3 µM
same,Accumulation of p62 protein,H108 fibroblasts; [17],13 fold
same,Accumulation of total LC3 protein,H108 fibroblasts; [17],10 fold
same,CASP3 cleavage,H108 fibroblasts; [18],Neither WX8 nor Adriamycin induced cleavage
same,PARP cleavage,H108 fibroblasts; [18],Neither WX8 nor Adriamycin induced cleavage
same,"Range of sensitivity to WX8-induced cell death (DNA loss), H108/GCT27DC1",GCT27D.C1 ECC; ratio differentiated/pluripotent,700 fold
same,IC50,"GCT27D.C1 ECC; read-out: IC50 DNA (50% of cells with <2N DNA), GCT27D.C1 ECC",0.2 µM
same,IC50,WA01/H1 ESC,1.9 µM
same,IC50,[14],140 µM
same,IC50,TERA-2 ECC [15],3 µM
